{"source": "the RNAGym collection of RNA variant scans (doi:10.1126/science.aae0568)", "parents": {"B1": {"name": "tRNA (parent)", "chain": "GUUCCGUUGGCGUAAUGGUAACGCGUCUCCCUCCUAAGGAGAAGACUGCGGGUUCGAGUCCCGUACGGAACG"}}, "note": "This sample holds only a part of the variants without activity."}
{"variants_of": "B1", "assay": "yeast fitness relative to wild type (ratio to wild type); higher = fitter; tRNA-Arg(CCU), competitive growth, 37 C, YPD", "outline": "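Amplicons of the tRNA-Arg(CCU) gene were sequenced, 100-nucleotide paired-end, from the start population and from each end population of a pooled yeast competition. The competition, in six parallel replicates, lasted 24 hours in YPD at 37°C. Fitness relative to wild type was calculated from changes in genotype frequencies. Genotypes had to have ≥ 100 starting reads, and estimates < 0.5 were set to 0.5.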"}
{"variant": "GUUCCGUUGGCGUAAUGGUAACGCGUCUCCCUCCUAAGAAGAAGACUGCGGGUUCGAGUCCCGUACGGGGCG", "note": "[G39A A69G A70G]", "yeast fitness": 0.946}
{"variant": "GUUCCGUUGGCGUAAUGGUAACGCGUCUCCCUCCUAAGAAGAAAACUGCAGGUUCGAGUCCCGUACGGAACG", "note": "[G39A G44A G50A]", "yeast fitness": 0.607}
{"variant": "GUUCCGUUGGCGUAAUGGUAACGCGUCUCCCUCCUAAGAAGAUGACUGCGGGAUCGUGUCCCGUUCGGAACG", "note": "[G39A A43U U53A A57U A65U]", "yeast fitness": "≤ 0.5"}
{"variant": "GUUCCGUUGGCGUAAUGGUAACGCGUCUCCCUCCUAAGAAGAAGACUGCGGGUUCGAGUCACGUACGGUACG", "note": "[G39A C61A A69U]", "yeast fitness": "≤ 0.5"}
{"variant": "GUUCCGUUGGCGUAAUGGUAACGCGUCUCCCUCCUAAGAAGAAGACUGCGCGUUCGAGCCCCGUACGGAACG", "note": "[G39A G51C U59C]", "yeast fitness": "≤ 0.5"}
{"variant": "GUUCCGUUGGCGUAAUGGUAACGCGUCUCCCUCCUAAGAAGAAGACUGCGGGUUCGAGUCACGUACGGAACG", "note": "[G39A C61A]", "yeast fitness": 0.789}
{"variant": "GUUCCGUUGGCGUAAUGGUAACGCGUCUCCCUCCUAAGAAGAAGACUGCGGGUUCGAGUCUCGUACGGAACG", "note": "[G39A C61U]", "yeast fitness": 0.866}
{"variant": "GUUCCGUUGGCGUAAUGGUAACGCGUCUCCCUCCUAAGAAGAAGACUGCGGGUUCGAGUCCCGUACGGUACG", "note": "[G39A A69U]", "yeast fitness": 1.03}
{"variant": "GUUCCGUUGGCGUAAUGGUAACGCGUCUCCCUCCUAAGAAGAAGACUGCGGGUUCGAGUCCCGUACGGCACG", "note": "[G39A A69C]", "yeast fitness": 0.818}
{"variant": "GUUCCGUUGGCGUAAUGGUAACGCGUCUCCCUCCUAACGAGAAGACUGCGGGUGCGAGUACCGUACGGAACG", "note": "[G38C U54G C60A]", "yeast fitness": 0.589}
{"variant": "GUUCCGUUGGCGUAAUGGUAACGCGUCUCCCUCCUAACGAGAAGACUGCGGGUUCGAGUCCCGAACGACACG", "note": "[G38C U64A G68A A69C]", "yeast fitness": "≤ 0.5"}
{"variant": "GUUCCGUUGGCGUAAUGGUAACGCGUCUCCCUCCUAAGAAGAAGACUGCGGGUUCGAGUGCCGUACGGAGCG", "note": "[G39A C60G A70G]", "yeast fitness": "≤ 0.5"}
{"variant": "GUUCCGUUGGCGUAAUGGUAACGCGUCUCCCUCCUAAGAAGAACACUGCGGGUUCGAGUCCCGUACGGAACG", "note": "[G39A G44C]", "yeast fitness": 0.816}
{"variant": "GUUCCGUUGGCGUAAUGGUAACGCGUCUCCCUCCUAAGAAGAAGACUGCGGGUUAGAGUCCCGUACGGAACG", "note": "[G39A C55A]", "yeast fitness": 0.696}
{"variant": "GUUCCGUUGGCGUAAUGGUAACGCGUCUCCCUCCUAAGAAGAAGACUGCGGGUUGGAGUCCCGUACGGAACG", "note": "[G39A C55G]", "yeast fitness": 0.726}
{"variant": "GUUCCGUUGGCGUAAUGGUAACGCGUCUCCCUCCUAAGAAGAAGACUGCGGGUUUGAGUCCCGUACGGAACG", "note": "[G39A C55U]", "yeast fitness": 0.873}
{"variant": "GUUCCGUUGGCGUAAUGGUAACGCGUCUCCCUCCUAACGAGAAGACUGCGGGUUCAAAUCCCGUCCGGAACG", "note": "[G38C G56A G58A A65C]", "yeast fitness": "≤ 0.5"}
{"variant": "GUUCCGUUGGCGUAAUGGUAACGCGUCUCCCUCCUAACGAGAAGACUGCGGGUUCGAGUCCCAUACGGAACG", "note": "[G38C G63A]", "yeast fitness": 0.674}
{"variant": "GUUCCGUUGGCGUAAUGGUAACGCGUCUCCCUCCUAAGAAGAAGACUGUGGGUUCGUGUCCCGUACGGAACG", "note": "[G39A C49U A57U]", "yeast fitness": 0.562}
{"variant": "GUUCCGUUGGCGUAAUGGUAACGCGUCUCCCUCCUAAGAAGAAGACUGCGGGUUCGAGUCCCGUAUGGAGCG", "note": "[G39A C66U A70G]", "yeast fitness": 0.601}
{"variant": "GUUCCGUUGGCGUAAUGGUAACGCGUCUCCCUCCUAACGAGAAGACUGCGGGUUCAAAUCCCGUACGGAACG", "note": "[G38C G56A G58A]", "yeast fitness": 0.609}
{"variant": "GUUCCGUUGGCGUAAUGGUAACGCGUCUCCCUCCUAACGAGAAGACUGCGGGUACGAGUCCCGUGCGGAACG", "note": "[G38C U54A A65G]", "yeast fitness": "≤ 0.5"}
{"variant": "GUUCCGUUGGCGUAAUGGUAACGCGUCUCCCUCCUAAGAAGAAGACUGCGGGUUGAAGUCCCGUACGGUGCG", "note": "[G39A C55G G56A A69U A70G]", "yeast fitness": "≤ 0.5"}
{"variant": "GUUCCGUUGGCGUAAUGGUAACGCGUCUCCCUCCUAAUGAGAAGACUGCGGGUUCGAGUCCCGUACCGAACG", "note": "[G38U G67C]", "yeast fitness": 0.772}
{"variant": "GUUCCGUUGGCGUAAUGGUAACGCGUCUCCCUCCUAAGAAGAAGACUGCGGGUUUGAGUCCCGUACGCGACG", "note": "[G39A C55U G68C A69G]", "yeast fitness": "≤ 0.5"}
{"variant": "GUUCCGUUGGCGUAAUGGUAACGCGUCUCCCUCCUAAGAAGAAGACUGCGCGUUCGAGUCCCGUACGGAACG", "note": "[G39A G51C]", "yeast fitness": 0.562}
{"variant": "GUUCCGUUGGCGUAAUGGUAACGCGUCUCCCUCCUAAGAACAAGAAUGCGGGUUCGAGUCCCGUACGAAACG", "note": "[G39A G41C C46A G68A]", "yeast fitness": 0.55}
{"variant": "GUUCCGUUGGCGUAAUGGUAACGCGUCUCCCUCCUAACGAGAAGACUGCGGGUACGAGGCCCGUCCGGAACG", "note": "[G38C U54A U59G A65C]", "yeast fitness": 0.692}
{"variant": "GUUCCGUUGGCGUAAUGGUAACGCGUCUCCCUCCUAAGAAGAAGACUGCGGCUUGGAGUCCCAUACGGAACG", "note": "[G39A G52C C55G G63A]", "yeast fitness": "≤ 0.5"}
{"variant": "GUUCCGUUGGCGUAAUGGUAACGCGUCUCCCUCCUAACGAGAAGACCGCGGGUUCGAGUCCCGUUCGGAACG", "note": "[G38C U47C A65U]", "yeast fitness": "≤ 0.5"}
{"variant": "GUUCCGUUGGCGUAAUGGUAACGCGUCUCCCUCCUAAGAAGAUGAUUGCGGGUUCGAGUCCCGUACGGAACG", "note": "[G39A A43U C46U]", "yeast fitness": 0.574}
{"variant": "GUUCCGUUGGCGUAAUGGUAACGCGUCUCCCUCCUAACGAGAAGACUGCGGGUUCGAAUCCCGUACGGAACG", "note": "[G38C G58A]", "yeast fitness": 0.756}
{"variant": "GUUCCGUUGGCGUAAUGGUAACGCGUCUCCCUCCUAACGAGAAGACUGCGGGUUCGACUCCCGUACGGAACG", "note": "[G38C G58C]", "yeast fitness": 0.937}
{"variant": "GUUCCGUUGGCGUAAUGGUAACGCGUCUCCCUCCUAACGAGAAGACUGCGGGUUCGAGUCCCGUACUGAUCG", "note": "[G38C G67U A70U]", "yeast fitness": "≤ 0.5"}
{"variant": "GUUCCGUUGGCGUAAUGGUAACGCGUCUCCCUCCUAACGAGAAGACUGCGGGUUCGACUCCCGAACGGAACG", "note": "[G38C G58C U64A]", "yeast fitness": 0.621}
{"variant": "GUUCCGUUGGCGUAAUGGUAACGCGUCUCCCUCCUAACGAGAAGACUGCGGGUUCGAGUCCCGUACCGAACG", "note": "[G38C G67C]", "yeast fitness": 0.748}
{"variant": "GUUCCGUUGGCGUAAUGGUAACGCGUCUCCCUCCUAAGAAGAAGACUGCGGGUUAAAGUCCCGUACCGAACG", "note": "[G39A C55A G56A G67C]", "yeast fitness": "≤ 0.5"}
